Lmaj promast – reduces viability of Leishmania major promastigotes | resazurin fluorescence viability | inhibition, % at 10 µM | actives 9% (n = 200,000) | AID 1063; in the data active means inhibition above about 50%;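 further: promastigotes grown with compound for 44 hours at 28 °C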
DTT redox prof – compounds producing H2O2 with reducing agent – biochemical, NIH compound library profiling, artefact control for MLSCN library redox annotation, primary screen. DTT-dependent redox cycling H2O2, phenol red/HRP absorbance; 100% = 100 µM peroxide control, 0% = buffer. actives 0.03% (n = 200,000). activation, % at 10 µM. AID 878;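 active means activation of at least 50% relative to the plate's high and low controls in the primary single-dose screen; inactive means activation below 50%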;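 further: compound incubated with DTT at 0.8 mM final as the reducing agent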
Lipid droplet – modulators of hepatic lipid droplet formation; actives 0.4% (n = 240,000); inhibition, % at 6.5 µM; AML12 mouse hepatocytes, oleate lipid droplets, BODIPY imaging; AID 1656;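 active means lipid droplet intensity inhibited by at least 50%, with more than 500 cells counted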
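Assay system: AML12 hepatocytes (mouse); Probe or stimulus: oleic acid at 100 µM to induce lipid droplet formation; Dosing: compound at 6.5 µM only; Schedule: compound with oleate, overnight; Detection: fluorescence imaging, 20x objective, two fields per well; Measure: % inhibition of lipid droplet signal.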
T cruzi inh – T. cruzi replication inhibition; actives 1.4% (n = 300,000); T. cruzi beta-gal in NIH3T3, luminescence, 90 h; inhibition, % (concentration not given with the values);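 active means mean inhibition across valid replicates above about 55%, limit read from the data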;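 further: signal also drops with host cell toxicity which is not excluded here; higher percent means less beta-gal luminescence so fewer parasites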
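System – NIH/3T3 host cells with β-galactosidase reporter T. cruzi · Doses – single 50 nL compound addition per well in DMSO · Reagent – 5000 T. cruzi trypomastigotes/well · Medium – Low-serum DMEM with 2% FBS · Timing – ≥90 h infection period, 3 h prior cell attachment · Evaluation – parasite load inhibition, % · Technique – GalScreen luminescence, 60 min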
MPTP inh – permeability transition pore inhibition; isolated mouse mitochondria, Ca2+ swelling absorbance, 30 min; inhibition, % at 10 µM; actives 1.4% (n = 360,000); AID 602449;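 active means inhibition of 50% or more, scaled per plate between neutral and stimulator controls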
Of the large screens only hits and unclear results are named; the others gave an inactive call. Shown is part of a subset that was picked to be rich in hits.

Cc1cc2ncn(/N=C/c3ccc([N+](=O)[O-])o3)c2cc1C	Lmaj promast 99.1, T cruzi inh 60.1 (no result: Lipid droplet)
Cc1cccc(NC(=O)C(C)Oc2ccc(C)nc2[N+](=O)[O-])c1 (configuration not stated)	none (no result: Lmaj promast, DTT redox prof, Lipid droplet, T cruzi inh)
O=C(NCCc1cccnc1)c1cc(COc2ccc(F)cc2Cl)on1	none (no result: Lmaj promast, DTT redox prof)
CSCCC(NC(N)=O)C(=O)Nc1cccc(S(=O)(=O)N2CCOCC2)c1 (configuration not stated)	none
O=C1CN(C(=O)NCCC(=O)NC2CCCCC2)c2ccccc2N1	none (no result: Lmaj promast, DTT redox prof)
O=S(=O)(Nc1ccc(O)c2ncccc12)c1ccccc1F	none (no result: Lmaj promast, DTT redox prof, Lipid droplet, T cruzi inh)
Cc1[nH]n2c(=O)c3c(nc2c1-c1ccc(F)cc1)CCCC3	Lmaj promast 100, T cruzi inh 74
OC[C@@H](O)[C@H](O)C(/C=N/Nc1ccccc1)=N\Nc1ccccc1	none (no result: Lmaj promast, DTT redox prof)
Cc1ccc(NS(=O)(=O)c2ccc(NC(=O)CN(c3cc([N+](=O)[O-])ccc3C)S(C)(=O)=O)cc2)c(C)c1	none
COc1ccc(N2CCN(C(CNS(=O)(=O)c3ccccc3)c3ccccc3)CC2)cc1 (configuration not stated)	none (no result: Lmaj promast, DTT redox prof)
CC1(C)CC(=O)C2=C(C1)Nc1ccccc1NC2c1ccc(F)cc1 (configuration not stated)	none (no result: Lmaj promast, DTT redox prof)
Cc1nc([N+](=O)[O-])c(NCCO)n1Cc1ccccc1	none
CCN(CC)c1ccc(/C=N\NC(=O)c2cccc3cc[nH]c23)cc1	none (no result: Lmaj promast, DTT redox prof)
CN(CCc1ccccn1)C1CCCN(S(=O)(=O)c2ccc(F)c(Cl)c2)C1 (configuration not stated)	T cruzi inh 72.5 (no result: Lmaj promast, DTT redox prof)
CCOC(=O)c1ccc2c(c1)n(CC)c(/C=C/N(C)c1ccccc1)[n+]2CC	Lmaj promast 100
COc1ccc(N(CC(=O)Nc2ccc(OC)c(Cl)c2)S(=O)(=O)c2c(C)noc2C)cc1	none (no result: Lipid droplet)
COc1ccc(Cl)cc1C(=O)NCCCN1CCOCC1	none (no result: Lmaj promast, DTT redox prof)
CC(C)NCCCOc1ccc(Cl)cc1Br	Lmaj promast 94 (no result: Lipid droplet)
C/C(N)=C(/C#N)C(=O)COC(=O)c1ccc(C)c(S(=O)(=O)N2CCCCC2)c1	none
CCOc1cc(/C=N\NC(N)=O)cc(Br)c1OC(C)C	none
CCOc1ccc(C(CC(=O)O)NC(=O)c2cccs2)cc1OC (configuration not stated)	none
CCOC(=O)C1(C)CCCCN1C(=O)c1ccc(F)c(C)c1 (configuration not stated)	none (no result: Lmaj promast, DTT redox prof, Lipid droplet, T cruzi inh)
COc1ccc(NCc2nc3ccccc3n2CCOc2ccccc2)cc1	Lmaj promast 86.8, T cruzi inh 68.9
O=C(CN1CCN(c2ccc(O)cc2)CC1)Nc1ccc(SC(F)F)cc1	Lmaj promast 57
CCOP(=O)(OCC)c1nc(-c2cccc3ccccc23)oc1NCCc1ccc(OC)cc1	Lmaj promast 97
O=C(NCc1ccco1)/C(=C/c1ccc(C(F)(F)F)cc1)c1nc2ccccc2[nH]1	Lmaj promast 84 (no result: DTT redox prof)
Cc1ccc(SCC(=O)NC(=O)Nc2ccc3c(c2)OCCO3)cc1C	none (no result: DTT redox prof)
CC1CCC(C(C)C)C(OC(=O)C[n+]2cc(-c3ccc(Cl)cc3)n3c2CCC3)C1 (configuration not stated)	T cruzi inh 60 (no result: Lmaj promast, DTT redox prof)
C[C@@H]1CN([C@@H](C)CO)C(=O)c2cc(NS(C)(=O)=O)ccc2O[C@@H]1CN(C)Cc1ccc(C(F)(F)F)cc1	none (no result: Lmaj promast, DTT redox prof, Lipid droplet, T cruzi inh)
COc1ccc(Nc2nc(NC(C)(C)C)nc(N3CCOCC3)n2)c(OC)c1	T cruzi inh 59
CCn1c(SCC(=O)NCc2ccco2)nnc1-c1c[nH]c2ccccc12	none
O=C(CN1CCCCCCC1)N/N=C/c1ccccc1F	Lmaj promast 52
O=C(c1cnsn1)N1CCC(CO)(Cc2ccc(Cl)cc2)CC1	none
CN(C)CCOCCOc1ccccc1-c1ccccc1	Lmaj promast 80.6 (no result: Lipid droplet)
O=C(OCCc1cc2ccccc2c(=O)o1)N1CCOCC1	none (no result: Lmaj promast, DTT redox prof, Lipid droplet, T cruzi inh)
O=C(NCc1ccccc1CN1CCCC1)c1ccc(S(=O)(=O)Nc2ccccc2)cc1	none (no result: Lmaj promast, DTT redox prof, Lipid droplet, T cruzi inh)
CC(CCc1ccccc1)N1CCN(Cc2ccccc2)CC1 (configuration not stated)	Lmaj promast 96.5, T cruzi inh 57.5
C#Cc1cccc(C(=O)NC2CCCN(C3Cc4ccccc4C3)C2)c1 (configuration not stated)	none (no result: Lmaj promast, DTT redox prof)
